Active and inactive are the calls of the source. The rule behind the calls is not given here.
Experiments:
[1] = molecular target: T1, Beta-3 adrenergic receptor (Homo sapiens, UniProt P13945); test: Antagonist activity at human beta-3 adrenergic receptor expressed in fenoterol-stimulated CHOK1 cells assessed as CRE-SPAP level by […]; format: functional, cell-based, CHO-K1
How it was run: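 CHO-K1 cells stably co-expressing human β3-AR (790 fmol/mg protein) and a six-CRE SPAP reporter, grown to confluence. Fenoterol was the stimulating agonist. SPAP secreted into the medium was measured 5–6 h after agonist addition. Fixed antagonist concentrations of 10, 100 or 1000 nM were used. The Stephenson partial-agonist method was used where partial agonism occurred.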
Target sequence in this assay (P13945 whole entry): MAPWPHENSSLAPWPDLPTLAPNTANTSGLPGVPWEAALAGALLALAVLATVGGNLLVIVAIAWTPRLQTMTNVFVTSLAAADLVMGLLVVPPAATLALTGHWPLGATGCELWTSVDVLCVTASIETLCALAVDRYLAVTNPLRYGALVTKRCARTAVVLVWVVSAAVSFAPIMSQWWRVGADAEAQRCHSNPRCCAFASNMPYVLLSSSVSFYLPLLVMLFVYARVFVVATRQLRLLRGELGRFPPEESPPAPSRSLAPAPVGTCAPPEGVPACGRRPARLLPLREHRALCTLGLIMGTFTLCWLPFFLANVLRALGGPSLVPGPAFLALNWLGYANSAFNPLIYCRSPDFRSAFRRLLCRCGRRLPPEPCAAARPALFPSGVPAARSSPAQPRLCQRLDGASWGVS

[2] = molecular target: T1, Beta-3 adrenergic receptor; test: Displacement of [3H]-CGP 12177 from human beta-3 adrenergic receptor expressed in CHOK1 cells; format: cell-based, CHO-K1
Target sequence in this assay (P13945 whole entry): as above

[3] = molecular target: T2, Beta-1 adrenergic receptor (Homo sapiens, UniProt P08588); test: Antagonist activity at human beta-1 adrenergic receptor site 2 expressed in CGP 12177-stimulated CHO-K1 cells assessed as CRE-SPAP level by […]
T2 sequence (P08588 whole entry): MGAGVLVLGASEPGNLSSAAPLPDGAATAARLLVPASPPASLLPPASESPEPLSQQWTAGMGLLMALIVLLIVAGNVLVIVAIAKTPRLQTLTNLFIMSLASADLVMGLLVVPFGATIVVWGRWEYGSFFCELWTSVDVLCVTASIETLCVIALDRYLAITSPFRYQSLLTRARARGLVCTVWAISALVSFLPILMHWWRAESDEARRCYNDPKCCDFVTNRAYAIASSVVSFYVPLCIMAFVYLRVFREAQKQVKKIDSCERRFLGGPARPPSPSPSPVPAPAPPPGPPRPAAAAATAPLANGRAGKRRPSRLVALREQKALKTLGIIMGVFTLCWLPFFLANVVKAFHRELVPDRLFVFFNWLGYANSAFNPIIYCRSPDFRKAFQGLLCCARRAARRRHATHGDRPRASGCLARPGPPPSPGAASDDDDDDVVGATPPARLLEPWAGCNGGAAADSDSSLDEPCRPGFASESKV

[4] = molecular target: T2, Beta-1 adrenergic receptor; test: biochemical
[5] = molecular target: T3, Beta-2 adrenergic receptor (Homo sapiens, UniProt P07550); test: Displacement of [3H]-CGP 12177 from human beta-2 adrenergic receptor expressed in CHOK1 cells; format: cell-based, CHO-K1
Target sequence in this assay (P07550 whole entry): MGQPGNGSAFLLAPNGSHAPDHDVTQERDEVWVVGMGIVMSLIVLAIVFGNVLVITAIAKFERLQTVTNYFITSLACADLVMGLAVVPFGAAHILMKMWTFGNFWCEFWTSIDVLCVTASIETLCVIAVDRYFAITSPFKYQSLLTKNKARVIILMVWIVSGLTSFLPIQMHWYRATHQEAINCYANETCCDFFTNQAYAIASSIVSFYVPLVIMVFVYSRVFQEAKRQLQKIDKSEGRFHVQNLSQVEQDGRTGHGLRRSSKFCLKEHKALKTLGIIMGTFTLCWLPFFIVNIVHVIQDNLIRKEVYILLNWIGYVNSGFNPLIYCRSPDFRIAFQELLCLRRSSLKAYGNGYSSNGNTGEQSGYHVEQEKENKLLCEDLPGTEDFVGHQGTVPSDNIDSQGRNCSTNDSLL

[6] = molecular target: T3, Beta-2 adrenergic receptor; test: Antagonist activity at human beta-2 adrenergic receptor expressed in salbutamol-stimulated CHO-K1 cells assessed as CRE-SPAP level by […]; format: functional, cell-based
Target sequence in this assay (P07550 whole entry): as above

[7] = molecular target: T2, Beta-1 adrenergic receptor; test: Antagonist activity at human beta-1 adrenergic receptor site 1 expressed in cimeterol-stimulated CHO-K1 cells assessed as CRE-SPAP level by […]; format: functional, cell-based
[8] = molecular target: T3, Beta-2 adrenergic receptor; test: Binding affinity to human beta-2 adrenergic receptor expressed in CHOK1 cells at 3 nM preincubated with > 10 uM beta-1 adrenergic receptor antagonist CGP 20712A for 30 mins measured after 18 hrs by confocal imaging; format: cell-based; settings: CHO-K1
How it was run: (§1)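 Live confocal imaging at room temperature in HEPES-buffered saline. CHO-K1 cells expressing human β2-AR were grown at least 18 h to 80–100% confluence. Where used, antagonists (ICI 118551 1–100 nM; CGP 20712A) were preincubated for 30 min, then 3 nM fluorescent ligand was added for 10 min. Imaging was done in its continued presence, with 633 nm excitation and emission through a 650 nm long-pass filter. Control CHO-K1 cells lacked the receptor.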
Target sequence in this assay (P07550 whole entry, looked up): as the sequence (P07550 whole entry) above

[9] = molecular target: T3, Beta-2 adrenergic receptor; test: Binding affinity to human beta-2 adrenergic receptor expressed in CHOK1 cells at 3 nM preincubated with 1 to 100 nM beta-2 adrenergic receptor antagonist ICI 118551 for 30 mins measured after 18 hrs by confocal imaging; format: cell-based; settings: CHO-K1; how it was run: as §1
Target sequence in this assay (P07550 whole entry, looked up): as the sequence (P07550 whole entry) above

[10] = molecular target: T3, Beta-2 adrenergic receptor; test: Binding affinity to human beta-2 adrenergic receptor expressed in CHOK1 cells at 3 nM after 18 hrs by confocal imaging; format: cell-based; settings: CHO-K1; how it was run: as §1
Target sequence in this assay (P07550 whole entry, looked up): as the sequence (P07550 whole entry) above

[11] = molecular target: T1, Beta-3 adrenergic receptor; test: Partial agonist activity at human beta-3 adrenergic receptor expressed in CHOK1 cells assessed as CRE-SPAP production at 1 uM by […] relative to 10 uM isoprenaline; format: functional, cell-based; settings: CHO-K1
How it was run: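 CHO-K1 cells co-expressing human β3-AR and a CRE-SPAP reporter. SPAP secretion was measured 5–6 h after ligand addition. The response to 1 μM ligand alone is expressed as a percentage of the response to 10 μM isoprenaline within the same experiment. Values are mean ± SE of n separate experiments.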
Target sequence in this assay (P13945 whole entry, looked up): as the sequence (P13945 whole entry) above

| Structure (SMILES) | Kd [1] [nM] | Kd [2] [nM] | Kd [3] [nM] | Kd [4] [nM] | Kd [5] [nM] | Kd [6] [nM] | Kd [7] [nM] | Activity [8] | Activity [9] | Activity [10] | Activity [11] [%] |
| --- | --- | --- | --- | --- | --- | --- | --- | --- | --- | --- | --- |
| O=C(CCCCCNC(=O)COc1ccc(/C=C/c2ccc3n2[B-](F)(F)[N+]2=C(c4cccs4)C=CC2=C3)cc1)NCCNC[C@H](O)COc1cccc2ccccc12 | 26.3 | 44.7 | 91.2 | 36.3 | 1.38 | 0.427 | 8.32 | – | – | – | – |
| O=C(CCCCCNC(=O)COc1ccc(/C=C/c2ccc3n2[B-](F)(F)[N+]2=C(c4cccs4)C=CC2=C3)cc1)NCCCCNC[C@H](O)COc1cccc2ccccc12 | 151 | 123 | 182 | 33.1 | 0.724 | 0.275 | 13.5 | – | – | – | – |
| O=C(CCCCCNC(=O)COc1ccc(/C=C/c2ccc3n2[B-](F)(F)[N+]2=C(c4cccs4)C=CC2=C3)cc1)NCCCCCCCCNC[C@H](O)COc1cccc2ccccc12 | 141 | 67.6 | 794 | 186 | 7.08 | 1.74 | 52.5 | – | – | – | – |
| O=C(CCCCCNC(=O)COc1ccc(/C=C/c2ccc3n2[B-](F)(F)[N+]2=C(c4cccs4)C=CC2=C3)cc1)NCCOCCOCCNC[C@H](O)COc1cccc2ccccc12 | 107 | 81.3 | 67.6 | 17.4 | 0.617 | 0.295 | 3.47 | inactive | inactive | inactive | – |
| C=CCc1ccccc1OC[C@@H](O)CNCCNC(=O)CCCCCNC(=O)COc1ccc(/C=C/c2ccc3n2[B-](F)(F)[N+]2=C(c4cccs4)C=CC2=C3)cc1 | 41.7 | 69.2 | 74.1 | 91.2 | 2.88 | 1.82 | 46.8 | – | – | – | 56.6 |
| C=CCc1ccccc1OC[C@@H](O)CNCCOCCOCCNC(=O)CCCCCNC(=O)COc1ccc(/C=C/c2ccc3n2[B-](F)(F)[N+]2=C(c4cccs4)C=CC2=C3)cc1 | 61.7 | 100 | 41.7 | 22.4 | 0.933 | 0.427 | 7.59 | – | – | – | 63.5 |
| C=CCc1ccccc1OCC(O)CNC(C)C (stereo not drawn) | – | – | – | – | – | – | – | – | – | – | 62.4 |
| CC(C)NCC(O)COc1cccc2[nH]ccc12 (stereo not drawn) | – | – | – | – | – | – | – | – | – | – | 85.2 |
| O=C(CCCCCNC(=O)COc1ccc(/C=C/c2ccc3n2[B-](F)(F)[N+]2=C(c4cccs4)C=CC2=C3)cc1)NCCNCC(O)COc1cccc2ccccc12 (racemic) | 63.1 | 93.3 | 355 | 89.1 | 2.75 | 2.57 | 75.9 | – | – | – | – |
| O=C(CCCCCNC(=O)COc1ccc(/C=C/c2ccc3n2[B-](F)(F)[N+]2=C(c4cccs4)C=CC2=C3)cc1)NCCCCNCC(O)COc1cccc2ccccc12 (racemic) | 79.4 | 105 | 240 | 56.2 | 1.35 | 0.741 | 30.9 | – | – | – | – |
| O=C(CCCCCNC(=O)COc1ccc(/C=C/c2ccc3n2[B-](F)(F)[N+]2=C(c4cccs4)C=CC2=C3)cc1)NCCCCCCCCNCC(O)COc1cccc2ccccc12 (racemic) | 115 | 77.6 | < 1000 | – | 5.75 | 2.51 | 219 | – | – | – | – |
| O=C(CCCCCNC(=O)COc1ccc(/C=C/c2ccc3n2[B-](F)(F)[N+]2=C(c4cccs4)C=CC2=C3)cc1)NCCOCCOCCNCC(O)COc1cccc2ccccc12 (racemic) | 57.5 | 295 | 112 | 72.4 | 3.31 | 0.437 | 41.7 | – | – | – | – |
| C=CCc1ccccc1OCC(O)CNCCNC(=O)CCCCCNC(=O)COc1ccc(/C=C/c2ccc3n2[B-](F)(F)[N+]2=C(c4cccs4)C=CC2=C3)cc1 (racemic) | 23.4 | 46.8 | 120 | 55 | 2.34 | 1.58 | 43.7 | – | – | – | 60.6 |
| C=CCc1ccccc1OCC(O)CNCCOCCOCCNC(=O)CCCCCNC(=O)COc1ccc(/C=C/c2ccc3n2[B-](F)(F)[N+]2=C(c4cccs4)C=CC2=C3)cc1 (racemic) | 57.5 | 81.3 | 77.6 | 31.6 | 1.23 | 0.617 | 17.4 | – | – | – | 49.6 |
| O=C(CCCCCNC(=O)COc1ccc(/C=C/c2ccc3n2[B-](F)(F)[N+]2=C(c4cccs4)C=CC2=C3)cc1)NCCNCC(O)COc1cccc2[nH]ccc12 (racemic) | 178 | 331 | < 1000 | 871 | 46.8 | 30.2 | 302 | – | – | – | 49.4 |
| O=C(CCCCCNC(=O)COc1ccc(/C=C/c2ccc3n2[B-](F)(F)[N+]2=C(c4cccs4)C=CC2=C3)cc1)NCCOCCOCCNCC(O)COc1cccc2[nH]ccc12 (racemic) | 288 | 380 | < 1000 | 97.7 | 11 | 7.24 | 38 | – | – | – | 53.2 |

Reference: ChEMBL document CHEMBL1828559, “Synthesis and characterization of high-affinity 4,4-difluoro-4-bora-3a,4a-diaza-s-indacene-labeled fluorescent ligands for human β-adrenoceptors” (J Med Chem, 2011)
